Test results: ChEMBL document CHEMBL1133087, “Radioiodinated N-(2-diethylaminoethyl)benzamide derivatives with high melanoma uptake: structure-affinity relationships, metabolic fate, and intracellular localization” (J Med Chem, 2000)

Tests used:
Mus musculus [1] = assay: Biodistribution was studied by injecting intravenously into C57B1/6 mice bearing subcutaneously transplanted B16 melanoma after 1 hr.; assay type: ADME, organism-based; conditions: in vivo, iv
[2] = The lipophilicity was measured in an octanol/water system at pH 7.4.; assay type: physicochemical
Outline: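 HPLC-purified no-carrier-added radioiodinated benzamide was added to 0.067 M phosphate buffer at pH 7.4 with an equal volume of 1-octanol. The mixture was vortexed to equilibrium, centrifuged and the phases separated. Each phase was γ-counted, with log P = log(cpm octanol/cpm buffer).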

Mus musculus [3] = assay: Biodistribution was studied by injecting intravenously into C57B1/6 mice bearing subcutaneously transplanted B16 spleen after 1 hr.; assay type: ADME, organism-based; conditions: in vivo, iv
Mus musculus [4] = assay: Biodistribution was studied by injecting intravenously into C57B1/6 mice bearing subcutaneously transplanted B16 blood after 1 hr.; assay type: ADME, organism-based; conditions: in vivo, iv
Mus musculus [5] = assay: Biodistribution was studied by injecting intravenously into C57B1/6 mice bearing subcutaneously transplanted B16 heart after 6 hr.; assay type: ADME, organism-based; conditions: in vivo, iv
Mus musculus [6] = assay: Biodistribution was studied by injecting intravenously into C57B1/6 mice bearing subcutaneously transplanted B16 muscle after 1 hr.; assay type: ADME, organism-based, Muscle tissue; conditions: in vivo, iv
Mus musculus [7] = assay: Biodistribution was studied by injecting intravenously into C57B1/6 mice bearing subcutaneously transplanted B16 muscle after 6 hr.; assay type: ADME, organism-based, Muscle tissue; conditions: in vivo, iv
Mus musculus [8] = assay: Biodistribution was studied by injecting intravenously into C57B1/6 mice bearing subcutaneously transplanted B16 […] after 6 hr.; assay type: ADME, organism-based; conditions: in vivo, iv
Mus musculus [9] = assay: Biodistribution was studied by injecting intravenously into C57B1/6 mice bearing subcutaneously transplanted B16 kidney after 1 hr.; assay type: ADME, organism-based; conditions: in vivo, iv
Mus musculus [10] = assay: Biodistribution was studied by injecting intravenously into C57B1/6 mice bearing subcutaneously transplanted B16 kidney after 6 hr.; assay type: ADME, organism-based; conditions: in vivo, iv
Mus musculus [11] = assay: Biodistribution was studied by injecting intravenously into C57B1/6 mice bearing subcutaneously transplanted B16 liver after 1 hr.; assay type: ADME, organism-based; conditions: in vivo, iv
Mus musculus [12] = assay: Biodistribution was studied by injecting intravenously into C57B1/6 mice bearing subcutaneously transplanted B16 liver after 6 hr.; assay type: ADME, organism-based; conditions: in vivo, iv
Mus musculus [13] = assay: Biodistribution was studied by injecting intravenously into C57B1/6 mice bearing subcutaneously transplanted B16 lung after 1 hr.; assay type: ADME, organism-based; conditions: in vivo, iv
Mus musculus [14] = assay: Biodistribution was studied by injecting intravenously into C57B1/6 mice bearing subcutaneously transplanted B16 lung after 6 hr.; assay type: ADME, organism-based; conditions: in vivo, iv
Mus musculus [15] = assay: Biodistribution was studied by injecting intravenously into C57B1/6 mice bearing subcutaneously transplanted B16 melanoma after 6 hr.; assay type: ADME, organism-based; conditions: in vivo, iv
Mus musculus [16] = assay: Biodistribution was studied by injecting intravenously into C57B1/6 mice bearing subcutaneously transplanted B16 blood after 6 hr.; assay type: ADME, organism-based; conditions: in vivo, iv
Mus musculus [17] = assay: Biodistribution was studied by injecting intravenously into C57B1/6 mice bearing subcutaneously transplanted B16 brain after 1 hr.; assay type: ADME, organism-based; conditions: in vivo, iv
Mus musculus [18] = assay: Biodistribution was studied by injecting intravenously into C57B1/6 mice bearing subcutaneously transplanted B16 brain after 6 hr.; assay type: ADME, organism-based; conditions: in vivo, iv
Mus musculus [19] = assay: Biodistribution was studied by injecting intravenously into C57B1/6 mice bearing subcutaneously transplanted B16 heart after 1 hr.; assay type: ADME, organism-based; conditions: in vivo, iv
Mus musculus [20] = assay: (§1) Amount of urinary radioactivity collected within 4 hr after iv injection into C57B1/6 mice was analyzed by RP-HPLC.; assay type: ADME, organism-based, Urine; conditions: in vivo
Mus musculus [21] = assay: Biodistribution was studied by injecting intravenously into C57B1/6 mice bearing subcutaneously transplanted B16 blood after 24 hr; assay type: ADME, organism-based; conditions: in vivo, iv
Mus musculus [22] = assay: Biodistribution was studied by injecting intravenously into C57B1/6 mice bearing subcutaneously transplanted B16 muscle after 24 hr.; assay type: ADME, organism-based, Muscle tissue; conditions: in vivo, iv
Mus musculus [23] = assay: Biodistribution was studied by injecting intravenously into C57B1/6 mice bearing subcutaneously transplanted B16 spleen after 24 hr.; assay type: ADME, organism-based; conditions: in vivo, iv
Mus musculus [24] = assay: Biodistribution was studied by injecting intravenously into C57B1/6 mice bearing subcutaneously transplanted B16 kidney after 24 hr.; assay type: ADME, organism-based; conditions: in vivo, iv
Mus musculus [25] = assay: Biodistribution was studied by injecting intravenously into C57B1/6 mice bearing subcutaneously transplanted B16 liver after 24 hr.; assay type: ADME, organism-based; conditions: in vivo, iv
Mus musculus [26] = assay: Biodistribution was studied by injecting intravenously into C57B1/6 mice bearing subcutaneously transplanted B16 lung after 24 hr.; assay type: ADME, organism-based; conditions: in vivo, iv
Mus musculus [27] = assay: Biodistribution was studied by injecting intravenously into C57B1/6 mice bearing subcutaneously transplanted B16 melanoma after 24 hr.; assay type: ADME, organism-based; conditions: in vivo, iv
Mus musculus [28] = assay: Biodistribution was studied by injecting intravenously into C57B1/6 mice bearing subcutaneously transplanted B16 brain after 24 hr.; assay type: ADME, organism-based; conditions: in vivo, iv
Mus musculus [29] = assay: Biodistribution was studied by injecting intravenously into C57B1/6 mice bearing subcutaneously transplanted B16 heart after 24 hr.; assay type: ADME, organism-based; conditions: in vivo, iv
B16 [30] = assay: Binding of radioiodinated compound in B16 cells as a function of specific activity for blood at 1 hr after injecting at 1.5(umol/mouse).; assay type: functional
Outline: (§2)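 C57Bl/6 mice carried subcutaneous B16 melanoma. Melanoma and blood radioactivity were measured by γ-counting at 1 or 6 h and expressed as % ID/g (mean, n = 3).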

B16 [31] = assay: Binding of radioiodinated compound in B16 cells as a function of specific activity for blood at 1 hr after injecting at 1.5*10e-3 (uMol/mouse).; assay type: functional; outline: as §2
B16 [32] = assay: Binding of radioiodinated compound in B16 cells as a function of specific activity for blood at 1 hr after injecting at 1.8*10e-6 (uMol/mouse).; assay type: functional; outline: as §2
B16 [33] = assay: Binding of radioiodinated compound in B16 cells as a function of specific activity for blood at 6 hr after injecting at 1.5(umol/mouse).; assay type: functional; outline: as §2
B16 [34] = assay: Binding of radioiodinated compound in B16 cells as a function of specific activity for blood at 6 hr after injecting at 1.5*10e-3 (uMol/mouse); assay type: functional; outline: as §2
B16 [35] = assay: Binding of radioiodinated compound in B16 cells as a function of specific activity for blood at 6 hr after injecting at 1.8*10e-6 (uMol/mouse).; assay type: functional; outline: as §2
B16 [36] = assay: Binding of radioiodinated compound in B16 cells as a function of specific activity for melanoma after 1 hr injecting at 1.8*10e-6 (uMol/mouse).; assay type: functional; outline: as §2
B16 [37] = assay: Binding of radioiodinated compound in B16 cells as a function of specific activity for melanoma at 1 hr after injecting at 1.5(umol/mouse).; assay type: functional; outline: as §2
B16 [38] = assay: Binding of radioiodinated compound in B16 cells as a function of specific activity for melanoma at 1 hr after injecting at 1.5*10e-3 (uMol/mouse).; assay type: functional; outline: as §2
B16 [39] = assay: Binding of radioiodinated compound in B16 cells as a function of specific activity for melanoma at 6 hr after injecting at 1.5(umol/mouse).; assay type: functional; outline: as §2
B16 [40] = assay: Binding of radioiodinated compound in B16 cells as a function of specific activity for melanoma at 6 hr after injecting at 1.5*10e-3 (uMol/mouse).; assay type: functional; outline: as §2
B16 [41] = assay: Binding of radioiodinated compound in B16 cells as a function of specific activity for melanoma at 6 hr after injecting at 1.8*10e-6 (uMol/mouse).; assay type: functional; outline: as §2
Mus musculus [42] = assay: as §1; assay type: functional, Urine
[43] = Selectivity parameter calculated as the mean of 8 melanoma / non target tissue ratio at 1 hr postinjection; assay type: functional
Outline: (§3)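 Tissue radioactivity was γ-counted as % ID/g. Selectivity (M/NTT) is the mean of the 8 melanoma/nontarget tissue ratios: blood, heart, lung, spleen, liver, kidney, muscle and brain. n = 3.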

[44] = Selectivity parameter calculated as the mean of 8 melanoma / non target tissue ratio at 6 hr postinjection; assay type: functional; outline: as §3

ID/g (Mus musculus [1]) | logD [2] | ID/g (Mus musculus [3]) | ID/g (Mus musculus [4]) | ID/g (Mus musculus [5]) | ID/g (Mus musculus [6]) | ID/g (Mus musculus [7]) | ID/g (Mus musculus [8]) | ID/g (Mus musculus [9]) | ID/g (Mus musculus [10]) | ID/g (Mus musculus [11]) | ID/g (Mus musculus [12]) | ID/g (Mus musculus [13]) | ID/g (Mus musculus [14]) | ID/g (Mus musculus [15]) | ID/g (Mus musculus [16]) | ID/g (Mus musculus [17]) | ID/g (Mus musculus [18]) | ID/g (Mus musculus [19]) | ID (Mus musculus [20]) | SMILES | further results
6.21% | 1.34 | 5.62% | 6.5% | 0.58% | 1.81% | 0.44% | 1.39% | 6.46% | 1.22% | 4.05% | 0.77% | 7.98% | 1.82% | 1.2% | 1.51% | 0.48% | 0.09% | 3.19% | – | CCN(CC)CCNC(=O)c1ccc(NC(C)=O)c(I)c1 | –
21.87% | 1.78 | 6.55% | 3.3% | 1.05% | 1.37% | 0.44% | 2.09% | 5.09% | 1.97% | 8.03% | 9.86% | 5.53% | 3.02% | 23.32% | 2.56% | 0.62% | 0.19% | 2.1% | 16% | CCN(CC)CCNC(=O)c1cc(I)c(NC(C)=O)cc1OC | ID/g (Mus musculus [21]): 0.21%; ID/g (Mus musculus [22]): 0.03%; ID/g (Mus musculus [23]): 0.17%; ID/g (Mus musculus [24]): 0.4%; ID/g (Mus musculus [25]): 3.72%; ID/g (Mus musculus [26]): 0.25%; ID/g (Mus musculus [27]): 16.06%; ID/g (Mus musculus [28]): 0.02%; ID/g (Mus musculus [29]): 0.09%
– | – | – | – | – | – | – | – | – | – | – | – | – | – | – | – | – | – | – | – | CCN(CC)CCNC(=O)c1ccc(I)cc1 | ID/g (B16 [30]): 1.04%; ID/g (B16 [31]): 1.06%; ID/g (B16 [32]): 0.65%; ID/g (B16 [33]): 0.1%; ID/g (B16 [34]): 0.15%; ID/g (B16 [35]): 0.17%; ID/g (B16 [36]): 5.67%; ID/g (B16 [37]): 11.6%; ID/g (B16 [38]): 10%; ID/g (B16 [39]): 14.6%; ID/g (B16 [40]): 15.5%; ID/g (B16 [41]): 9.32%; ID (Mus musculus [42]): 66%
6.5% | 1.13 | 0.39% | 0.2% | 0.05% | 0.19% | 0.03% | 0.05% | 0.93% | 0.17% | 2.62% | 0.29% | 0.69% | 0.09% | 4.14% | 0.04% | 0.1% | 0.01% | 0.25% | 82% | CCN(CC)CCNC(=O)c1ccc(OC)c(I)c1 | ID/g (B16 [30]): 0.78%; ID/g (B16 [31]): 1.03%; ID/g (B16 [32]): 0.2%; ID/g (B16 [33]): 0.29%; ID/g (B16 [34]): 0.24%; ID/g (B16 [35]): 0.04%; ID/g (B16 [36]): 6.5%; ID/g (B16 [37]): 5.41%; ID/g (B16 [38]): 4.86%; ID/g (B16 [39]): 3.72%; ID/g (B16 [40]): 5.27%; ID/g (B16 [41]): 4.14%; Ratio [43]: 24; Ratio [44]: 129
